In ChEMBL document CHEMBL4017523, “Computer-Aided Identification and Lead Optimization of Dual Murine Double Minute 2 and 4 Binders: Structure-Activity Relationship Studies and Pharmacological Activity” (J Med Chem, 2017):
pIC50: −log10 of the molar value. Activity calls are given as the source filed them. The calls are words filed in the database; no cut-off is given here.

Columns and labels:
U-87 MG [1] = assay: Antiproliferative activity against human U87MG cells at 1 uM after 24 hrs by MTS assay; type: functional, cell-based; settings: U-87MG ATCC
In short: (§1)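 Cells treated for 24 h, either alone or combined with reference MDM2 inhibitor (1 μM) and/or MDM4 inhibitor (1 μM). Drug medium then swapped for fresh medium and growth continued before MTS read-out. Data given as percent of untreated control set to 100% (mean ± SEM, N = 3).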

SH-SY5Y [2] = assay: Antiproliferative activity against human SH-SY5Y cells at 1 uM after 24 hrs in presence of […] by MTS assay relative to control; type: functional; in short: as §1
SH-SY5Y [3] = assay: Antiproliferative activity against human SH-SY5Y derived cancer stem cells after 7 days by MTS assay; type: functional, cell-based
In short: (§2)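 Cancer stem cells isolated by culturing 2.5 × 10^6 tumor cells without serum in NSC medium for 7 days. Treated with test agent (100 nM–10 μM) for 7 days, drug-containing medium renewed every 3 days. Proliferation measured by MTS and expressed as percent of control (mean ± SEM, N = 3).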

U-87 MG [4] = assay: Antiproliferative activity against human U87MG cells at 1 nM to 100 uM after 72 hrs by neutral red dye-based assay; type: functional, cell-based; settings: U-87MG ATCC
In short: (§3)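 Cells exposed to DMSO control or test agent at 1 nM to 100 μM for 72 h. Drug medium replaced, then 0.33% neutral red solution added at 10% of medium volume for 2 h at 37 °C. After PBS rinse, dye extracted with 1% glacial acetic acid/50% ethanol in PBS with 10 min shaking. Absorbance read at 540 nm.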

SH-SY5Y [5] = assay: Antiproliferative activity against human SH-SY5Y cells after 24 hrs by MTS assay
SH-SY5Y [6] = assay: Antiproliferative activity against human SH-SY5Y cells at 1 nM to 100 uM after 72 hrs by neutral red dye-based assay; type: functional, cell-based; in short: as §3
SH-SY5Y [7] = assay: cells; settings: Homo sapiens, 24 h, read-out: Activity
U-87 MG [8] = assay: Antiproliferative activity against human U87MG derived cancer stem cells after 7 days by MTS assay; type: functional, cell-based; settings: U-87MG ATCC; in short: as §2
[9] = target: T1, Protein Mdm4 (Homo sapiens) (UniProt O15151); assay: Inhibition of MDM4 in human SH-SY5Y cells assessed as increase in PUMA mRNA levels at 1 uM after 24 hrs in presence of Nutlin-3 by RT-qPCR analysis; type: cell-based
T1 sequence (whole entry): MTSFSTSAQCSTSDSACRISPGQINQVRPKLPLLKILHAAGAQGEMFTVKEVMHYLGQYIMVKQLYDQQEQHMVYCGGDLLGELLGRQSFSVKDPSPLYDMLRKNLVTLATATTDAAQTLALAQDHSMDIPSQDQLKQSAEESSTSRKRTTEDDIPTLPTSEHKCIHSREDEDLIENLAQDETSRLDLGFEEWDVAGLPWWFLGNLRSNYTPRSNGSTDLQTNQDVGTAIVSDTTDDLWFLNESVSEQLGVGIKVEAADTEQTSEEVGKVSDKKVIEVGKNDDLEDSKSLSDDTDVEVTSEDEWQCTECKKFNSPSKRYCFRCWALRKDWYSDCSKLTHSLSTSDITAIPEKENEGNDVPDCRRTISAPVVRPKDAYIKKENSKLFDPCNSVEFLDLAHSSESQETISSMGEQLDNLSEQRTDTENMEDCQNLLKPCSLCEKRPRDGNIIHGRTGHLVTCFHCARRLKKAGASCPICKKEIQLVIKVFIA
In short: (§4)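 Cells incubated 24 h with agents at 1 μM, alone or combined with MDM2 inhibitor. RNA extracted and MDM2, PUMA and p21 transcripts quantified by real-time RT-PCR. Results reported as fold change versus control (mean ± SEM, N = 3).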

SH-SY5Y [10] = assay: Antiproliferative activity against human SH-SY5Y cells at 1 uM after 24 hrs in presence of Nutlin-3 by MTS assay relative to control; type: functional
In short: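 Cells were exposed to compound for 24 h, alone or with 1 μM MDM2 inhibitor. Drug medium was then replaced with fresh medium, and cells grew for a further 3 days before the MTS read-out. Values are % of control (100%), mean ± SEM, N=3. For SH-SY5Y, IC50 came from a sigmoid dose-response fit.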

[11] = target: T1, Protein Mdm4 (Homo sapiens); assay: Inhibition of MDM4 in human SH-SY5Y cells assessed as increase in PUMA mRNA levels at 1 uM after 24 hrs by RT-qPCR analysis; type: cell-based; in short: as §4
[12] = target: T1, Protein Mdm4 (Homo sapiens); assay: Inhibition of MDM4 in human SH-SY5Y cells assessed as increase in p21 mRNA levels at 1 uM after 24 hrs by RT-qPCR analysis; type: cell-based; in short: as §4
[13] = target: T1, Protein Mdm4 (Homo sapiens); assay: Inhibition of MDM4 in human SH-SY5Y cells assessed as increase in p21 mRNA levels at 1 uM after 24 hrs in presence of Nutlin-3 by RT-qPCR analysis; type: cell-based; in short: as §4
Protein Mdm4 = target: T2, Protein Mdm4 (Homo sapiens, UniProt O15151); assay: Inhibition of MDM4 in human SH-SY5Y cells assessed as reduction in MDM4 interaction with p53 after 10 mins by quantitative sandwich immune-enzymatic assay; type: cell-based
T2 sequence (O15151 whole entry): T1 sequence (whole entry)

[14] = target: E3 ubiquitin-protein ligase Mdm2 (Homo sapiens, UniProt Q00987); assay: Inhibition of MDM2 in human U87MG cells assessed as reduction in MDM2 interaction with p53 after 10 mins by quantitative sandwich immune-enzymatic assay; type: cell-based
Sequence of E3 ubiquitin-protein ligase Mdm2 (Q00987 whole entry): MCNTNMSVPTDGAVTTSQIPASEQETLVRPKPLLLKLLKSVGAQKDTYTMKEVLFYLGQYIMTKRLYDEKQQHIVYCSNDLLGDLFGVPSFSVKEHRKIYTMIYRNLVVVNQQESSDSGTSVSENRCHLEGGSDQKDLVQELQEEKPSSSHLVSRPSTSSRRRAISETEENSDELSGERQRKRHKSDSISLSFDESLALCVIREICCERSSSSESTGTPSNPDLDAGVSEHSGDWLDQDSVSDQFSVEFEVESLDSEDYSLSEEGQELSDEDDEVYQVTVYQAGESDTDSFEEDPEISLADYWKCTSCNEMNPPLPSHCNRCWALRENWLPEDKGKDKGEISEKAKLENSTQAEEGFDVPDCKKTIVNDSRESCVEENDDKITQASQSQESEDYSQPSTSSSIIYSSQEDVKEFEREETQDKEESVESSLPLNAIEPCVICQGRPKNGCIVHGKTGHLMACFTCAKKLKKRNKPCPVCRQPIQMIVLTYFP

[15] = target: T1, Protein Mdm4 (Homo sapiens); assay: Inhibition of MDM4 in human SH-SY5Y cells assessed as increase in MDM2 mRNA levels at 1 uM after 24 hrs by RT-qPCR analysis; type: cell-based; in short: as §4
[16] = target: T1, Protein Mdm4 (Homo sapiens); assay: Inhibition of MDM4 in human SH-SY5Y cells assessed as accumulation of p53 at 1 uM after 24 hrs by Western blot analysis; type: cell-based
In short: (§5)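 Cells treated 24 h with DMSO control or agents at 1 μM, alone or combined with 1 μM MDM2 inhibitor. Cells lysed in RIPA buffer and run on 8.5% SDS-PAGE. Blots probed overnight at 4 °C with anti-p53 (1:200), using GAPDH as loading control. Bands quantified by densitometry as percent OD versus control (mean ± SEM, N = 2).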

[17] = target: T1, Protein Mdm4 (Homo sapiens); assay: Inhibition of MDM4 in human SH-SY5Y cells assessed as accumulation of p53 at 1 uM after 24 hrs in presence of Nutlin-3 by Western blot analysis; type: cell-based; in short: as §5

SMILES | Activity (U-87 MG [1]) | Activity (SH-SY5Y [2]) [%] | Activity (SH-SY5Y [3]) | Activity (U-87 MG [4]) | pIC50 (SH-SY5Y [5]) | Activity (SH-SY5Y [6]) | viability at 1 µM (SH-SY5Y [7]) [%] | Activity (U-87 MG [8]) | inhibition [9] | Activity (SH-SY5Y [10]) [%] | inhibition [11] | inhibition [12] | inhibition [13] | pIC50 (Protein Mdm4) | pIC50 [14] | inhibition [15] | inhibition [16] | inhibition [17]
COc1ccc(C2=N[C@H](c3ccc(Cl)cc3)[C@H](c3ccc(Cl)cc3)N2C(=O)N2CCNC(=O)C2)c(OC(C)C)c1 | Active | 47.1 |  |  |  |  |  |  |  |  |  |  |  |  |  |  |  | 
O=C(CC(c1ccccc1)c1ccccc1)N[C@@H](Cc1ccc(OCCCNc2ccccn2)cc1)C(=O)O |  |  | Dose-dependent effect | Active | 6.45 | Active | 62.4 | Dose-dependent effect |  |  |  |  |  |  |  |  |  | 
CCOc1cc(/C=C2\C(=O)N(c3ccccc3)N=C2C)cc(Cl)c1OCC(=O)OC | inactive |  |  |  |  |  |  |  | Active | 47.1 | inactive | inactive | Active | 6.07 | < 6.00 | Active | Active | Active
